{"source": "ChEMBL document CHEMBL4251573", "about": "“Synthesis and biological evaluation of N-substituted 3-oxo-1,2,3,4-tetrahydro-quinoxaline-6-carboxylic acid derivatives as tubulin polymerization inhibitors” (Eur J Med Chem, 2018)", "key": {"HeLa [1]": {"system": "HeLa", "experiment": "Antiproliferative activity against human HeLa cells after 72 hrs by MTT assay", "format": "functional, cell-based", "procedure,_shortened": "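HeLa and SMMC-7721 cells in log phase were seeded at 4000-6000 cells/well. After 24 h, quadruplicate wells were treated with a series of concentrations for 72 h. DMSO stocks were 5 mmol/L, with final DMSO below 0.1%. MTT (10 mg/mL in PBS) was added for 4 h, medium replaced with DMSO, and OD read at 490 nm. IC50 came from at least five concentrations; mean and SD of at least three independent experiments.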"}, "HeLa [2]": {"system": "HeLa", "experiment": "Cell cycle arrest in human HeLa cells assessed as accumulation at S phase at 0.20 uM after 24 hrs by propidium iodide staining-based flow cytometric method (reference value: 10.3%)", "format": "functional"}, "HeLa [3]": {"system": "HeLa", "experiment": "Cell cycle arrest in human HeLa cells assessed as accumulation at G2/M phase at 0.10 uM after 24 hrs by propidium iodide staining-based flow cytometric method (reference value: 19.9%)", "format": "functional"}, "Tubulin": {"target": "Tubulin", "experiment": "Inhibition of tubulin (unknown origin) polymerization after 40 mins by fluorescence assay", "format": "protein-complex assay, Homo sapiens", "procedure,_shortened": "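Fluorescence-based kit assay. Compounds, in duplicate, were warmed 1 min at 37 °C, then cold tubulin mix was added (2 mg/mL tubulin in 80 mM PIPES pH 6.9, 2.0 mM MgCl2, 0.5 mM EGTA, 1.0 mM GTP, 15% glycerol). Assembly was read at ex 360/em 450 nm each minute for 1 h at 37 °C; 0.1% DMSO vehicle. IC50 is the concentration halving assembly extent at 40 min, from four concentrations.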"}, "HeLa [4]": {"system": "HeLa", "experiment": "Induction of apoptosis in human HeLa cells assessed as viable cells at 0.15 uM after 24 hrs by annexin V-FITC/propidium iodide staining-based flow cytometric method (reference value: 97.39%)", "format": "functional", "settings": "read-out: Activity"}, "HeLa [5]": {"system": "HeLa", "experiment": "Cell cycle arrest in human HeLa cells assessed as accumulation at S phase at 0.25 uM after 24 hrs by propidium iodide staining-based flow cytometric method (reference value: 10.3%)", "format": "functional"}, "HeLa [6]": {"system": "HeLa", "experiment": "Induction of apoptosis in human HeLa cells assessed as late apoptotic cells at 0.15 uM after 24 hrs by annexin V-FITC/propidium iodide staining-based flow cytometric method (reference value: 0.15%)", "format": "functional"}, "HeLa [7]": {"system": "HeLa", "experiment": "Disruption of microtubule network in human HeLa cells after 24 hrs by Hoechst 33342 staining-based immunofluorescence microscopic method", "format": "cell-based", "procedure,_shortened": "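HeLa cells were plated at 4000 per well for 24 h, then exposed for 24 h to vehicle or drug (0.1-0.2 μM). Fixation was 4% paraformaldehyde, 10 min, 4 °C, then 0.1% Triton X-100, 5 min, and 1% BSA block, 1 h. Staining used anti-α-tubulin (1:100, 12 h, 4 °C), then FITC anti-mouse IgG (1:100, 30 min, 37 °C), with Hoechst 33342 for nuclei. Imaged by fluorescence microscopy.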"}, "HeLa [8]": {"system": "HeLa", "experiment": "Cell cycle arrest in human HeLa cells assessed as accumulation at G2/M phase after 24 hrs by propidium iodide staining-based flow cytometric method", "format": "functional"}, "HeLa [9]": {"system": "HeLa", "experiment": "Induction of apoptosis in human HeLa cells assessed as early apoptotic cells at 0.10 uM after 24 hrs by annexin V-FITC/propidium iodide staining-based flow cytometric method (reference value: 2.31%)", "format": "functional"}, "HeLa [10]": {"system": "HeLa", "experiment": "Induction of apoptosis in human HeLa cells assessed as plasmatorrhexis at 0.10 to 0.20 uM by microscopic method", "format": "functional, cell-based", "procedure,_shortened": "(§1)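 Morphology of HeLa cells was examined by light microscopy after 24 h exposure to 0.10, 0.15 or 0.20 μM, or 0.1% DMSO, alongside the annexin V/PI experiment.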"}, "HeLa [11]": {"system": "HeLa", "experiment": "Induction of apoptosis in human HeLa cells assessed as early apoptotic cells at 0.15 uM after 24 hrs by annexin V-FITC/propidium iodide staining-based flow cytometric method (reference value: 2.31%)", "format": "functional"}, "HeLa [12]": {"system": "HeLa", "experiment": "Induction of apoptosis in human HeLa cells assessed as membrane blebbing at 0.10 to 0.20 uM by microscopic method", "format": "functional, cell-based", "procedure,_shortened": "as §1"}, "HeLa [13]": {"system": "HeLa", "experiment": "Cell cycle arrest in human HeLa cells assessed as accumulation at G2/M phase at 0.25 uM after 24 hrs by propidium iodide staining-based flow cytometric method (reference value: 19.9%)", "format": "functional"}, "HeLa [14]": {"system": "HeLa", "experiment": "Induction of apoptosis in human HeLa cells assessed as viable cells at 0.10 uM after 24 hrs by annexin V-FITC/propidium iodide staining-based flow cytometric method (reference value: 97.39%)", "format": "functional", "settings": "read-out: Activity"}, "HeLa [15]": {"system": "HeLa", "experiment": "Cell cycle arrest in human HeLa cells assessed as accumulation at G0/G1 phase at 0.10 uM after 24 hrs by propidium iodide staining-based flow cytometric method (reference value: 62.2%)", "format": "functional"}, "HeLa [16]": {"system": "HeLa", "experiment": "Induction of apoptosis in human HeLa cells assessed as viable cells at 0.20 uM after 24 hrs by annexin V-FITC/propidium iodide staining-based flow cytometric method (reference value: 97.39%)", "format": "functional", "settings": "read-out: Activity"}, "K562": {"system": "K562", "experiment": "Antiproliferative activity against human K562 cells after 72 hrs by MTT assay", "format": "functional, cell-based", "settings": "K562, 72 h", "procedure,_shortened": "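K562 cells were grown in RPMI 1640 with 10% FBS at 37 °C in 5% CO2, then seeded at 4000-6000 cells/well. Quadruplicate wells were exposed to drug for 72 h, with final DMSO below 0.1%. After 4 h with MTT, solubilizer (10% SDS, 5% isobutyl alcohol, 0.01 M HCl) was added for 12 h, then OD read at 490 nm. IC50 came from at least five concentrations; mean and SD of at least three experiments.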"}, "HeLa [17]": {"system": "HeLa", "experiment": "Cell cycle arrest in human HeLa cells assessed as accumulation at G2/M phase at 0.15 uM after 24 hrs by propidium iodide staining-based flow cytometric method (reference value: 19.9%)", "format": "functional"}, "HeLa [18]": {"system": "HeLa", "experiment": "Cell cycle arrest in human HeLa cells assessed as accumulation at S phase at 0.10 uM after 24 hrs by propidium iodide staining-based flow cytometric method (reference value: 10.3%)", "format": "functional"}, "HeLa [19]": {"system": "HeLa", "experiment": "Cell cycle arrest in human HeLa cells assessed as accumulation at sub G1 phase at 0.15 uM after 24 hrs by propidium iodide staining-based flow cytometric method (reference value: 7.6%)", "format": "functional"}, "HeLa [20]": {"system": "HeLa", "experiment": "Induction of apoptosis in human HeLa cells assessed as late apoptotic cells at 0.10 uM after 24 hrs by annexin V-FITC/propidium iodide staining-based flow cytometric method (reference value: 0.15%)", "format": "functional"}, "HeLa [21]": {"system": "HeLa", "experiment": "Induction of apoptosis in human HeLa cells assessed as necrotic cells at 0.10 uM after 24 hrs by annexin V-FITC/propidium iodide staining-based flow cytometric method (reference value: 0.15%)", "format": "functional"}, "HeLa [22]": {"system": "HeLa", "experiment": "Cell cycle arrest in human HeLa cells assessed as accumulation at sub G1 phase at 0.20 uM after 24 hrs by propidium iodide staining-based flow cytometric method (reference value: 7.6%)", "format": "functional"}, "HeLa [23]": {"system": "HeLa", "experiment": "Induction of apoptosis in human HeLa cells assessed as necrotic cells at 0.20 uM after 24 hrs by annexin V-FITC/propidium iodide staining-based flow cytometric method (reference value: 0.15%)", "format": "functional"}, "HeLa [24]": {"system": "HeLa", "experiment": "Cell cycle arrest in human HeLa cells assessed as accumulation at sub G1 phase at 0.25 uM after 24 hrs by propidium iodide staining-based flow cytometric method (reference value: 7.6%)", "format": "functional"}, "HeLa [25]": {"system": "HeLa", "experiment": "Induction of apoptosis in human HeLa cells after 24 hrs by annexin V-FITC/propidium iodide staining-based flow cytometric method", "format": "functional, cell-based"}}, "note": "Calls of active or inactive are those of the source. The calls are words filed in the database; no cut-off is given here.", "data": [{"smiles": "COC(=O)c1ccc2c(c1)NC(=O)CN2C(=O)c1cc(OC)c(OC)c(OC)c1", "values": [{"measurement": "IC50", "setting": "HeLa [1]", "value": 126, "unit": "nM"}, {"measurement": "Activity", "setting": "HeLa [2]", "value": 8, "unit": "%"}, {"measurement": "Activity", "setting": "HeLa [3]", "value": 21.8, "unit": "%"}, {"measurement": "IC50", "setting": "Tubulin", "value": 3970, "unit": "nM"}, {"measurement": "viability at 0.15 µM", "setting": "HeLa [4]", "value": 69.7, "unit": "%"}, {"measurement": "Activity", "setting": "HeLa [5]", "value": 8.3, "unit": "%"}, {"measurement": "Activity", "setting": "HeLa [6]", "value": 9.95, "unit": "%"}, {"measurement": "Activity", "setting": "HeLa [7]", "value": "Dose-dependent effect"}, {"measurement": "Activity", "setting": "HeLa [8]", "value": "Dose-dependent effect"}, {"measurement": "Activity", "setting": "HeLa [9]", "value": 12.1, "unit": "%"}, {"measurement": "Activity", "setting": "HeLa [10]", "value": "Active"}, {"measurement": "Activity", "setting": "HeLa [11]", "value": 16.5, "unit": "%"}, {"measurement": "Activity", "setting": "HeLa [12]", "value": "Active"}, {"measurement": "Activity", "setting": "HeLa [13]", "value": 44.6, "unit": "%"}, {"measurement": "viability at 0.1 µM", "setting": "HeLa [14]", "value": 76.1, "unit": "%"}, {"measurement": "Activity", "setting": "HeLa [15]", "value": 55.2, "unit": "%"}, {"measurement": "viability at 0.2 µM", "setting": "HeLa [16]", "value": 62.2, "unit": "%"}, {"measurement": "IC50", "setting": "K562", "value": 164, "unit": "nM"}, {"measurement": "Activity", "setting": "HeLa [17]", "value": 29.2, "unit": "%"}, {"measurement": "Activity", "setting": "HeLa [18]", "value": 9.9, "unit": "%"}, {"measurement": "Activity", "setting": "HeLa [19]", "value": 31.6, "unit": "%"}, {"measurement": "Activity", "setting": "HeLa [20]", "value": 7.87, "unit": "%"}, {"measurement": "Activity", "setting": "HeLa [21]", "value": 3.9, "unit": "%"}, {"measurement": "Activity", "setting": "HeLa [22]", "value": 32.9, "unit": "%"}, {"measurement": "Activity", "setting": "HeLa [23]", "value": 6.36, "unit": "%"}, {"measurement": "Activity", "setting": "HeLa [24]", "value": 33.1, "unit": "%"}, {"measurement": "Activity", "setting": "HeLa [25]", "value": "Dose-dependent effect"}]}]}
